Measurements as given in PMC4501086 (Nature, 2014).
Where two headings read alike, the source gives them in different places.

Experiments:
[1] = test system: CD69 expression in anti-IgM stimulated whole blood; test: anti-IgM stimulated human whole blood, FACS for CD69; type: cell-based; details: read-out: anti-IgM stimulated whole blood CD69 expression IC50
[2] = test system: chronic lymphocytic leukaemia (CLL) and non-Hodgkin's lymphoma; details: cited from earlier work
p110β = p110β (Homo sapiens, UniProt P42338); test: PI3K isoform inhibition, Ki and IC50; type: biochemical
Chain of p110β (P42338 whole entry, species assumed, canonical isoform): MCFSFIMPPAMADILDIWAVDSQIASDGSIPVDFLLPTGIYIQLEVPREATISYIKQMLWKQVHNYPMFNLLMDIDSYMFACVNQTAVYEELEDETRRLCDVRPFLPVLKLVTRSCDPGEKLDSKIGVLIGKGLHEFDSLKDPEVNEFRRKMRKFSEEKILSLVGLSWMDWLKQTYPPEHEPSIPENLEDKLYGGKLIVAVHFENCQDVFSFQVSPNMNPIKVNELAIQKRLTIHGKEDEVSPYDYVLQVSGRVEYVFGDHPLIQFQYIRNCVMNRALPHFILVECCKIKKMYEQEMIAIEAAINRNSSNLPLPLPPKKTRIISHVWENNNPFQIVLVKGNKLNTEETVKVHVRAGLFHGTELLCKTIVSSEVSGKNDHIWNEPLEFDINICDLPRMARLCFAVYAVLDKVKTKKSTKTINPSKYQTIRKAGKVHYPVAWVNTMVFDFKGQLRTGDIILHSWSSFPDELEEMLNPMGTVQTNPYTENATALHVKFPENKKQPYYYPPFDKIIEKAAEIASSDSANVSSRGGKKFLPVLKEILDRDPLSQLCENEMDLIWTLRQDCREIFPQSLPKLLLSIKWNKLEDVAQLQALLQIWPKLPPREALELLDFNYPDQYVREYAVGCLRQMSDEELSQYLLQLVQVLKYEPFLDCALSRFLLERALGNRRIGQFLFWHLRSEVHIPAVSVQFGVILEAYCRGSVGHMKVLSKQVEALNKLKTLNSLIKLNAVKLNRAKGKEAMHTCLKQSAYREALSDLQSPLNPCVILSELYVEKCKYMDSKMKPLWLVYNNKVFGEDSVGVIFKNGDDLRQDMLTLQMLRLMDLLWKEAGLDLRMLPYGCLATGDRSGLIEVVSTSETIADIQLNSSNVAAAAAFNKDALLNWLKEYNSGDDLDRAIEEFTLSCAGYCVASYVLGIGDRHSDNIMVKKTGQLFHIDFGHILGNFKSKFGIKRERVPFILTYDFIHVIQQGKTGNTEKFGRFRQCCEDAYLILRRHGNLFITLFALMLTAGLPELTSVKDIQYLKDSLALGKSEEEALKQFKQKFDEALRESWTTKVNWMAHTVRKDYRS
Chain of p110β (P27986 whole entry partner, species assumed, canonical isoform): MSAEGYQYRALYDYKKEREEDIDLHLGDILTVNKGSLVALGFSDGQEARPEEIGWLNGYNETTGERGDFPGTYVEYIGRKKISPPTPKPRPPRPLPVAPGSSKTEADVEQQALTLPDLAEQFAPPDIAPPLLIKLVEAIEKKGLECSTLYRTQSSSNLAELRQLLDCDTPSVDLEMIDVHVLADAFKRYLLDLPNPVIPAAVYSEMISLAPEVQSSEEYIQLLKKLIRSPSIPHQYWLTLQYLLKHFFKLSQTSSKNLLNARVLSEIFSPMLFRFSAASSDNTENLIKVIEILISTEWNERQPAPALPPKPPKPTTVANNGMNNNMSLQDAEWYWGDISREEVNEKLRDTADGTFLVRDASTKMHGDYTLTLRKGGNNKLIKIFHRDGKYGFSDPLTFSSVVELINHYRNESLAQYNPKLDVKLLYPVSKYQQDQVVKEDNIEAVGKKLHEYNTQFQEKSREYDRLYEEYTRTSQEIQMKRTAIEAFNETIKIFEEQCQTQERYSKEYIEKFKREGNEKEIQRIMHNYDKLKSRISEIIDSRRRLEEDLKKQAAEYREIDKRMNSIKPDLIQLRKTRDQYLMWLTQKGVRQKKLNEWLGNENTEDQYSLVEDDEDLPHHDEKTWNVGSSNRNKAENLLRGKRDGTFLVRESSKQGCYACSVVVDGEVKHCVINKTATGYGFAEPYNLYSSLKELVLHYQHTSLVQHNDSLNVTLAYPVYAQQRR

4T1 tumour = test: 4T1 breast cancer model, orthotopic in mammary fat pad, oral PI-3065; type: in vivo, female WT BALB/c mice; details: 75 mg/kg daily per os
In short: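 Luciferase-labelled 4T1 cells (10^5) inoculated into the mammary/breast fat pad 12 h after the first oral dose of vehicle or test compound (75 mg/kg daily, 36 days). Tumour growth followed by luciferase imaging and caliper volume. Tumour weight and luciferase activity measured in tumours excised 35 days after inoculation. Metastasis incidence by H&E histology as % of tumour-bearing mice. Body weight change from day 0. Mann-Whitney test.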

72 protein kinases = test: KinaseProfiler assay; type: biochemical; details: at ≤ 10 μM
4T1 cells = test: Proliferation of 4T1 cells in vitro; type: cell-based, mouse; details: 4 h treatment, washing, MTS staining after 48 h culture
[3] = test system: pancreatic ductal adenocarcinoma (PDAC); test: KPC model of pancreatic ductal adenocarcinoma, treatment of palpable disease; type: in vivo, KPC mice
In short: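 KPC mice (endogenous mutant KrasG12D and p53R172H in Pdx1+ pancreatic cells) developed palpable disease before vehicle or test compound (75 mg/kg) began. Read-outs were survival, macrometastases and pathology by H&E, Treg (% of CD4+) and CD44high cells (% of CD8+) in draining lymph nodes, and CD8+ cells (% of CD45+) in normal pancreas versus PDAC lesions. Mann-Whitney test.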

p110α = p110α (Homo sapiens, UniProt P42336); test: PI3K isoform inhibition, Ki and IC50; type: biochemical
Chain of p110α (P42336 whole entry, species assumed, canonical isoform): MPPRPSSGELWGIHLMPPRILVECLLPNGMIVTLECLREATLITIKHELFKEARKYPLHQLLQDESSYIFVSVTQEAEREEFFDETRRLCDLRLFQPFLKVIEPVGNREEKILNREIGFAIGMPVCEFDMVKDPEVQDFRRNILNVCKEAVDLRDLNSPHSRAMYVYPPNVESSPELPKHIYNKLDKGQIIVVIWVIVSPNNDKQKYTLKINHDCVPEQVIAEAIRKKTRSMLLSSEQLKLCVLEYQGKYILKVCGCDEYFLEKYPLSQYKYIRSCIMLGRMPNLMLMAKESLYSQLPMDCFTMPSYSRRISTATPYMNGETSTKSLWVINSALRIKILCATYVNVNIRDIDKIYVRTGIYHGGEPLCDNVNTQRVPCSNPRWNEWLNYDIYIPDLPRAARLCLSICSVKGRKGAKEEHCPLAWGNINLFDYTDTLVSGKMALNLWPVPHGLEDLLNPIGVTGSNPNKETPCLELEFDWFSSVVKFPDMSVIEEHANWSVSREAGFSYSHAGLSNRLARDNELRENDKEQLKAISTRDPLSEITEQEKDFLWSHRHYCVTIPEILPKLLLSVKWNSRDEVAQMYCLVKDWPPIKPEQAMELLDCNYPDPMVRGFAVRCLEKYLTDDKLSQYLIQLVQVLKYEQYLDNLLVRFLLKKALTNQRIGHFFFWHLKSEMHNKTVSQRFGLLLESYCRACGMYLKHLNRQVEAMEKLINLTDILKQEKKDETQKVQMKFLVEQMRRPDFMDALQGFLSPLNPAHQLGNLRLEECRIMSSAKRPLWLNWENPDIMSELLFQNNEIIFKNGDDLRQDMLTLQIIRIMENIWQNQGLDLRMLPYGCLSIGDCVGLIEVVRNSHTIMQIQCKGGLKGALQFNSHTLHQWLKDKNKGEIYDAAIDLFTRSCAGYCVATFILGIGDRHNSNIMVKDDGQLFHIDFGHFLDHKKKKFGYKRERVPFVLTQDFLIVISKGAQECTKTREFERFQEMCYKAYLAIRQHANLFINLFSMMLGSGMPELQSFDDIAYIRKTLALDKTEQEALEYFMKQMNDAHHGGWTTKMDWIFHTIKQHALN
Chain of p110α (P27986 whole entry partner, species assumed, canonical isoform): as the sequence (P27986 whole entry partner, species assumed, canonical isoform) above

p110δ = p110δ (Homo sapiens, UniProt O00329); test: PI3K isoform inhibition, Ki and IC50; type: biochemical
Chain of p110δ (O00329 whole entry, species assumed, canonical isoform): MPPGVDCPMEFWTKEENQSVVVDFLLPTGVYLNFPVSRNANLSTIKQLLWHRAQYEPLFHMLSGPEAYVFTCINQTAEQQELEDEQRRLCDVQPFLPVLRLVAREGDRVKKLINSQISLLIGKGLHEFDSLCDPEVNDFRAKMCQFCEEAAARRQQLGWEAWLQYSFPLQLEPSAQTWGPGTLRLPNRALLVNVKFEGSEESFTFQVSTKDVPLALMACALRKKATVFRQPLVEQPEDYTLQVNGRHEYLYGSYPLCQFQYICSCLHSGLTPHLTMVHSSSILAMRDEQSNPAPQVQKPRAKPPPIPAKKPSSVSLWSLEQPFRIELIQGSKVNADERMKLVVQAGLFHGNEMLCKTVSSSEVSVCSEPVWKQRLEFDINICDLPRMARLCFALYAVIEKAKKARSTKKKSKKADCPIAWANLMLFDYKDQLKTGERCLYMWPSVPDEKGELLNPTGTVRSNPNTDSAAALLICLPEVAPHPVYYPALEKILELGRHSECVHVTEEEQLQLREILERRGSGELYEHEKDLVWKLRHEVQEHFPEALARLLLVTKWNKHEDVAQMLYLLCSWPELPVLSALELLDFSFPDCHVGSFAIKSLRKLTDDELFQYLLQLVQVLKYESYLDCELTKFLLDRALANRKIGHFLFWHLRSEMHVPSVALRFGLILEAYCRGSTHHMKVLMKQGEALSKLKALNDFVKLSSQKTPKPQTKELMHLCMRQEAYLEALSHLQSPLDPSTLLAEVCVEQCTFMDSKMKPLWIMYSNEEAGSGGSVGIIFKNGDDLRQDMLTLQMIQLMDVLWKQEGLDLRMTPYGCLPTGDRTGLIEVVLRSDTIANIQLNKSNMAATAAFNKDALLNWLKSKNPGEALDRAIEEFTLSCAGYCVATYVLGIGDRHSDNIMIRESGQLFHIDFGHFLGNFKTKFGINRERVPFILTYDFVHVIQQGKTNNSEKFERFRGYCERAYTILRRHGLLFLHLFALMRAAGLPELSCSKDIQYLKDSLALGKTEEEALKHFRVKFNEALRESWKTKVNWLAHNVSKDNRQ
Chain of p110δ (P27986 whole entry partner, species assumed, canonical isoform): as the sequence (P27986 whole entry partner, species assumed, canonical isoform) above

p110γ = p110γ (Homo sapiens, UniProt P48736); test: PI3K isoform inhibition, Ki and IC50; type: biochemical
Chain of p110γ (P48736 whole entry, species assumed, canonical isoform): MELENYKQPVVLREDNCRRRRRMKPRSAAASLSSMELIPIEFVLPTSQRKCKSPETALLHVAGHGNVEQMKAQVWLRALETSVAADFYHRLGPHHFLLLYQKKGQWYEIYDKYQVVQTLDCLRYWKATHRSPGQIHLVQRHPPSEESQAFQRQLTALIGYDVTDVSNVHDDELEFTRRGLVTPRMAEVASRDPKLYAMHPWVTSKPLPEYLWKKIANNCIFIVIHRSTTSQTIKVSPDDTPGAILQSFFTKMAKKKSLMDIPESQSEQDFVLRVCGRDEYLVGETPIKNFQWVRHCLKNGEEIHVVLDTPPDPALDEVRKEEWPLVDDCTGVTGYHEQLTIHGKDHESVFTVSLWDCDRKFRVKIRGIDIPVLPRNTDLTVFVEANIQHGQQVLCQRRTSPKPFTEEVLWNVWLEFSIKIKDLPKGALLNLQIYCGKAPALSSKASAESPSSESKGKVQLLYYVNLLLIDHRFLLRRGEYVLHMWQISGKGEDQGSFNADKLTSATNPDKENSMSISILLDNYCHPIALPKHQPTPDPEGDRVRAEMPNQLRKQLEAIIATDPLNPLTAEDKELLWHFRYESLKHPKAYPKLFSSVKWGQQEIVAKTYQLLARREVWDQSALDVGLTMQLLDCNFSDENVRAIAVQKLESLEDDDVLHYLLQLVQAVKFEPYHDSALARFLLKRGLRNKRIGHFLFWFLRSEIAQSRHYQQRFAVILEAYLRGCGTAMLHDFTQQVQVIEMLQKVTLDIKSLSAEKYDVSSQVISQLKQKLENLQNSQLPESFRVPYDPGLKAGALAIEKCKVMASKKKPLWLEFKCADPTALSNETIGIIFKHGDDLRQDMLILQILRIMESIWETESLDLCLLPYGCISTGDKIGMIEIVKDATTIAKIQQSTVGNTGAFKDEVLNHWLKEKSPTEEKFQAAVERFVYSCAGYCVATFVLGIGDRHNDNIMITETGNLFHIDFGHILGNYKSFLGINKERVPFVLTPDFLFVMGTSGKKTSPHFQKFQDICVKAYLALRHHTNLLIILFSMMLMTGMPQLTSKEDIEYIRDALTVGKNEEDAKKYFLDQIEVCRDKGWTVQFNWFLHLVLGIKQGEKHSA

[4] = 36 consecutive days, 4T1 tumour-bearing mice
[5] = 75 mg/kg, treatment after palpable disease

Structure (SMILES)	IC50 ([1]; human whole blood, anti-IgM, FACS for CD69)	IC50 ([1]; Homo sapiens)	therapeutic impact in patients [2]	IC50 (p110β)	Ki (p110β)	body weight loss (4T1 tumour; [4])	tolerability of long-term administration (4T1 tumour; [4])	4T1 metastasis (4T1 tumour; 36 days)	4T1 tumour growth (4T1 tumour; 36 days)	activity against 72 protein kinases (72 protein kinases)	in vitro growth inhibition of 4T1 cells (4T1 cells)	incidence of metastases and other disease-associated pathologies [3, 5]	survival of KPC mice [3, 5]	infiltrating CD8+ T cells in pancreatic lesions ([3]; 14 days after treatment)	levels of CD44high CD8+ lymphocytes in the draining lymph nodes ([3]; after 7 days of treatment)	relative abundance of peripheral Treg in lymph nodes ([3]; after 7 days of treatment)	Ki (p110α)	Ki (p110δ)	IC50 (p110γ)	Ki (p110γ)
Cc1ccccc1-n1c(Cn2cnc3c(N)ncnc32)nc2cccc(C)c2c1=O [IC87114]	3500 nM																			
CC[C@H](Nc1ncnc2[nH]cnc12)c1nc2cccc(F)c2c(=O)n1-c1ccccc1 [Idelalisib]		60 nM	impressive therapeutic impact																	
Fc1ccc2[nH]ccc2c1-c1nc(N2CCOCC2)c2sc(CN3CCN(CC4CC4)CC3)cc2n1 [PI-3065]		38 nM		600 nM	130 nM	did not induce weight loss	well-tolerated	suppressed	suppressed	No significant activity	not growth-inhibited	reduced	prolonged survival	relatively more	higher levels	reduced	110 nM	1.5 nM	> 10000 nM	940 nM
